Marks after values point to notes of the source that are not given here.
Experiments:
human OCT1 = target: T1, human OCT1 (Homo sapiens, UniProt O15245); assay: Cellular accumulation of platinum in HEK-hOCT1 cells; assay type: in vitro ADME; conditions: 10 μM, 1 h
T1 sequence (O15245 1-554): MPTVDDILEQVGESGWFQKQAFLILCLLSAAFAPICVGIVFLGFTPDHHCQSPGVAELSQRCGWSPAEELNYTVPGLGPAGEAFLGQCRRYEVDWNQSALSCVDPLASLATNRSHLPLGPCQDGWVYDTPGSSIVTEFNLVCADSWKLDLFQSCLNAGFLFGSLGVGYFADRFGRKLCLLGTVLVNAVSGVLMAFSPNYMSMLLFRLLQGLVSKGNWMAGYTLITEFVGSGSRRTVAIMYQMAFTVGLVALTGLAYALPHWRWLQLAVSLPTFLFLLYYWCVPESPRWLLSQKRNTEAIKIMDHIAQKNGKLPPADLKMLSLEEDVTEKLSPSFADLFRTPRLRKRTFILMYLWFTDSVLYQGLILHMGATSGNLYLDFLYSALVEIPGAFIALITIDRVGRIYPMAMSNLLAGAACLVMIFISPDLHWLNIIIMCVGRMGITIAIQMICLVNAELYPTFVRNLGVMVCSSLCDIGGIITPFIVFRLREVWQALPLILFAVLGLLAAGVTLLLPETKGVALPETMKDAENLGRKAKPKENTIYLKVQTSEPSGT
Summary of the method: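 HEK293 cells stably carrying full-length mouse Oct1 cDNA in pcDNA5/FRT, selected with hygromycin B; the human OCT1 line's construct is not described. Cells grown in DMEM H21 with 10% FBS at 37°C, 5% CO2. Exposed to 10 μM test compound in serum-free medium for 1 h, then washed 3× with ice-cold PBS. Digested in 70% nitric acid at 65°C for ≥2.5 h. Pt measured by ICP-MS, normalised to BCA protein.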

genomic DNA = assay: Platinum-DNA adduct formation in primary mouse hepatocytes; assay type: cell-based
Summary of the method: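 Attached wild-type or Oct1-/- mouse hepatocytes were exposed to 10 μM test compound for 1 h at 37°C in serum-free medium, with or without OCT1 inhibitor. Cells were then washed with ice-cold PBS. Genomic DNA was kit-purified. DNA-bound Pt was measured by ICP-MS, and DNA by A260 from the same preparation. Adduct level expressed as pmol Pt/μg DNA.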

[1] = Tissue accumulation of platinum in Oct1+/+ and Oct1-/- mice; assay type: in vivo, mouse; conditions: for Brain Normalized platinum / Heart Normalized platinum / Intestine Normalized platinum / Kidney Normalized platinum / Liver Normalized platinum / Muscle Normalized platinum: divided by plasma concentration
Summary of the method: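 Male FVB Oct1+/+ and Oct1-/- mice (8 weeks) were given 8 mg/kg in saline i.v. by tail vein and killed 1 h later. Liver, kidney, heart, lung, brain, intestine, spleen and muscle were snap-frozen. Total Pt was measured by ICP-MS in 10–30 mg tissue and reported as nmol/g tissue; plasma was reported in μM.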

[2] = Plasma platinum pharmacokinetics in Oct1+/+ and Oct1-/- mice; assay type: in vivo, mouse; conditions: single i.v. 8 mg/kg
Summary of the method: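 Male FVB Oct1+/+ and Oct1-/- mice (8 weeks) received a single tail-vein dose of 8 mg/kg in saline. Heparinised plasma was taken by heart puncture at 15 and 30 min and at 1, 2, 3, 4, 8, 10, 24 and 48 h. Total Pt in 5 μl plasma and in urine was measured by ICP-MS. Parameters (Vss, CL, renal CL) came from two-compartment analysis.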

Oct1+/+ and Oct1-/- mice = assay: Toxicity study of CDPCP in Oct1+/+ and Oct1-/- mice; assay type: in vivo, mouse; conditions: for Kidney histopathological examination (affected/examined animals) / Liver histopathological examination (affected/examined animals): 24 hr after third i.v. dose; for liver-to-body-weight ratio increase compared with saline-treated mice: 120 mg/kg reduced to 90 mg/kg
Summary of the method: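 Male Oct1+/+ and Oct1-/- mice (8 weeks, ≥9 per group) were randomised to saline or test compound. Dosing was by tail vein once weekly ×3 (120 mg/kg initially, later 90 mg/kg). Body weight was recorded three times weekly. Mice were fasted ≥16 h and killed under isoflurane 24 h after the last dose. Measures: serum ALT/AST/ALKP and liver weight. Liver and kidney were fixed in 4% paraformaldehyde, paraffin-embedded and H&E stained; affected/examined animals were counted.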

[3] = OCT1 KO mice, 1 h after IV 8 mg/kg
[4] = OCT1 WT mice, 1 h after IV 8 mg/kg
[5] = Oct1+/+ mice, i.v. once weekly for 3 weeks
[6] = Oct1-/- mice, i.v. once weekly for 3 weeks

## [NH3+][Pt-2]([NH3+])([Cl])[n+]1ccccc1 (stereo not drawn) [CDPCP, cis-diammine(pyridine)chloroplatinum(II)]
Human OCT1
  uptake of platinum: 852 ± 135 pmol/mg protein/hr
Genomic DNA; 10 μM, 1 h
  platinum-DNA adduct level, fold greater in wild-type than Oct1-/-: 2.4 fold
Genomic DNA; hepatocytes from Oct1-/- mice, 10 μM, 1 h
  platinum-DNA adduct level: 0.0351 ± 0.00344 pmol/μg DNA
Genomic DNA; hepatocytes from Oct1-/- mice, 10 μM, 1 h, disopyramide 150 μM
  platinum-DNA adduct level: 0.0338 ± 0.00798 pmol/μg DNA
Genomic DNA; hepatocytes from Oct1 wild-type mice, 10 μM, 1 h
  platinum-DNA adduct level: 0.0857 ± 0.0232 pmol/μg DNA
Genomic DNA; hepatocytes from Oct1 wild-type mice, 10 μM, 1 h, disopyramide 150 μM
  platinum-DNA adduct level: 0.0233 ± 0.00847 pmol/μg DNA
Genomic DNA; hepatocytes from Oct1 wild-type mice, disopyramide 150 μM
  fold decrease in platinum-DNA adduct formation by disopyramide: 3.7 fold
[1]; 1 h after 8 mg/kg
  total platinum in plasma, fold higher in Oct1-/- than wild-type mice: 1.3 fold
[1]; 1 h after IV 8 mg/kg
  Brain Absolute platinum, OCT1 WT/KO ratio: 0.9
  Brain Normalized platinum, OCT1 WT/KO ratio: 1.2
  Heart Absolute platinum, OCT1 WT/KO ratio: 0.6**
  Heart Normalized platinum, OCT1 WT/KO ratio: 0.8*
  Intestine Absolute platinum, OCT1 WT/KO ratio: 2.8*
  Kidney Absolute platinum, OCT1 WT/KO ratio: 0.7*
  Kidney Normalized platinum, OCT1 WT/KO ratio: 1.0
  Liver Absolute platinum, OCT1 WT/KO ratio: 2.1**
  Muscle Absolute platinum, OCT1 WT/KO ratio: 0.8*
  Muscle Normalized platinum, OCT1 WT/KO ratio: 1.0
  Plasma platinum, OCT1 WT/KO ratio: 0.8**
[1]; [3]
  Brain Absolute platinum: 0.487 ± 0.128 pmol/g tissue
  Heart Absolute platinum: 15.4 ± 1.83 pmol/g tissue
  Intestine Absolute platinum: 32.3 ± 14.2 pmol/g tissue
  Kidney Absolute platinum: 44.3 ± 11.5 pmol/g tissue
  Liver Absolute platinum: 38.2 ± 8.51 pmol/g tissue
  Muscle Absolute platinum: 2.08 ± 0.292 pmol/g tissue
  Plasma platinum: 17.2 ± 2.11 µM
  Brain Normalized platinum: 0.0282 ± 0.00518 ml/g tissue
  Heart Normalized platinum: 0.898 ± 0.0813 ml/g tissue
  Intestine Normalized platinum: 1.84 ± 0.571 ml/g tissue
  Kidney Normalized platinum: 2.47 ± 0.552 ml/g tissue
  Liver Normalized platinum: 2.23 ± 0.440 ml/g tissue
  Muscle Normalized platinum: 0.122 ± 0.0201 ml/g tissue
[1]; [4]
  Brain Absolute platinum: 0.436 ± 0.116 pmol/g tissue
  Heart Absolute platinum: 9.77 ± 1.20 pmol/g tissue
  Intestine Absolute platinum: 90.9 ± 28.0 pmol/g tissue
  Kidney Absolute platinum: 32.1 ± 2.93 pmol/g tissue
  Liver Absolute platinum: 81.8 ± 9.31 pmol/g tissue
  Muscle Absolute platinum: 1.62 ± 0.144 pmol/g tissue
  Plasma platinum: 13.5 ± 1.72 µM
  Brain Normalized platinum: 0.0328 ± 0.0114 ml/g tissue
  Heart Normalized platinum: 0.725 ± 0.0747 ml/g tissue
  Intestine Normalized platinum: 7.13 ± 2.47 ml/g tissue
  Kidney Normalized platinum: 2.40 ± 0.374 ml/g tissue
  Liver Normalized platinum: 6.09 ± 0.792 ml/g tissue
  Muscle Normalized platinum: 0.121 ± 0.0118 ml/g tissue
[2]; both Oct1+/+ and Oct1-/- mice
  contribution of renal clearance to total clearance of platinum from plasma: about 50%
[2]
  volume of distribution, Oct1 wild-type as fold of Oct1-/-: 1.77 fold
Oct1+/+ and Oct1-/- mice; OCT1+/+ mice
  Kidney histopathological examination (affected/examined animals): Normal (4/4)
  Liver histopathological examination (affected/examined animals): Severe swollen hepatocytes (3/4); Mild swollen hepatocytes(1/4)
Oct1+/+ and Oct1-/- mice; OCT1-/- mice
  Kidney histopathological examination (affected/examined animals): Kidney tube protein contents (3/4); kidney hyaline necrosis (1/4)
  Liver histopathological examination (affected/examined animals): Mild swollen hepatocytes(1/4)
Oct1+/+ and Oct1-/- mice; Oct1+/+ mice
  serum BUN levels vs saline: significantly reduced
Oct1+/+ and Oct1-/- mice; [5]
  actual liver weight: 1.23 g
  liver-to-body-weight ratio increase compared with saline-treated mice: 28.8%
Oct1+/+ and Oct1-/- mice; Oct1+/+ mice, vs saline
  serum glucose levels: significant increase
  total serum protein levels: significant decrease
Oct1+/+ and Oct1-/- mice; Oct1-/- mice
  serum BUN vs saline: not affected
Oct1+/+ and Oct1-/- mice; [6]
  actual liver weight: 1.02 g
  liver-to-body-weight ratio increase compared with saline-treated mice: 14.7%
Oct1+/+ and Oct1-/- mice; both Oct1+/+ and Oct1-/- mice
  serum creatinine levels vs saline: not significantly different
Oct1+/+ and Oct1-/- mice; dose-range finding toxicity study
  dose resulting in significant changes in body weight, liver-to-body-weight ratio, liver function and hematology: ≥ 90 mg/kg
Oct1+/+ and Oct1-/- mice; either Oct1+/+ or Oct1-/- mice
  histological examination of intestine: no signs of intestinal toxicity
Oct1+/+ and Oct1-/- mice; either Oct1+/+ or Oct1-/- mice, i.v. once weekly for 3 weeks
  activities of ALT, AST and ALKP: not affected
Oct1+/+ and Oct1-/- mice; i.v. once weekly for 3 weeks
  body weight loss in Oct1-/- mice compared with Oct1+/+ mice: much greater
Oct1+/+ and Oct1-/- mice; wild-type mice, 120 mg/kg, dose-finding studies (data not shown)
  ALT: significant increases

From article PMC3040319 (Pharmaceutical Research, 2010)
